According to ChEMBL document CHEMBL1136943, “Nocathiacin analogs: Synthesis and antibacterial activity of novel water-soluble amides” (Bioorg Med Chem Lett, 2009):
≈ marks a conversion by molar mass, not a printed value.

Key:
Staphylococcus aureus [1] = assay: Antibacterial activity against Staphylococcus aureus MB2865 in liquid culture by turbidity method; assay type: functional
Summary of the method: (§1)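 MIC is the lowest concentration giving 100% inhibition of bacterial growth in liquid culture, read by turbidity.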

Streptococcus pneumoniae = assay: Antibacterial activity against Streptococcus pneumoniae CL2883 in liquid culture by turbidity method; assay type: functional; summary of the method: as §1
Enterococcus faecalis [2] = assay: Antibacterial activity against Enterococcus faecalis C21560 in liquid culture by turbidity method; assay type: functional; summary of the method: as §1
Staphylococcus aureus [3] = assay: Antibacterial activity against Staphylococcus aureus infected in mouse model assessed as reduction of >= 2 log 10 cfu kidney burden; assay type: functional
Summary of the method: (§2)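 Systemic S. aureus infection mouse model (SATOA). Compounds were given iv; […]. Kidney bacterial burden (cfu) was compared with untreated control. ED99 is the dose giving a reduction of at least 2 log10 cfu in kidney burden.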

[4] = biological target: T1, Type-2 angiotensin II receptor (Homo sapiens, UniProt P50052); assay: Inhibition of AT2 receptor
T1 sequence (P50052 whole entry): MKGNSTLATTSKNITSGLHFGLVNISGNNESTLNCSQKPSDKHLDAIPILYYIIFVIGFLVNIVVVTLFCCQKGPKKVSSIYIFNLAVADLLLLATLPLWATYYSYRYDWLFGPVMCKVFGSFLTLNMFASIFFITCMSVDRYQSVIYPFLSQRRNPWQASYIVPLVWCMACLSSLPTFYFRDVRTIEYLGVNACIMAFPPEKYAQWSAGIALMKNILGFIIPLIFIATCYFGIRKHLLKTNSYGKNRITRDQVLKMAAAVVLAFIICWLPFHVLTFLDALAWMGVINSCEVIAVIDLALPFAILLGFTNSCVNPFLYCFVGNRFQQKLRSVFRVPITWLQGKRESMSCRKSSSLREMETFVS
Summary of the method: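 AT2 IC50 derived from four dose levels per compound, following a published protocol.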

Staphylococcus aureus [5] = assay: Antibacterial activity against Staphylococcus aureus infected iv bid dosed mouse model assessed as reduction of colony forming unit in kidney; assay type: functional; summary of the method: as §2
Enterococcus faecalis [6] = assay: Antibacterial activity against Enterococcus faecalis; assay type: functional; summary of the method: as §1

CO/C(C)=C1/NC(=O)[C@H]([C@@H](C)O)NC(=O)c2csc(n2)-c2cc(O)c(-c3nc(C(=O)NCCNC(=O)CN4CCOCC4)cs3)nc2-c2csc(n2)[C@@H]2COC(=O)c3c4c5c(cccc5n3O)COC(=O)[C@@H](O[C@H]3C[C@](C)(O)[C@H](N(C)C)[C@H](C)O3)[C@@H](OC4)[C@H](NC(=O)c3csc1n3)c1nc(cs1)C(=O)N2
MIC (Staphylococcus aureus [1]): 0.0038 mg/L (≈ 0.00247 µM)
MIC (Streptococcus pneumoniae): 0.00048 mg/L (≈ 0.000312 µM)
MIC (Enterococcus faecalis [2]): 0.06 mg/L (≈ 0.039 µM)
ED99 (Staphylococcus aureus [3]): 0.05 mg/kg
IC50 [4]: 0.25 µM

CO/C(C)=C1/NC(=O)[C@H]([C@@H](C)O)NC(=O)c2csc(n2)-c2cc(O)c(-c3nc(C(=O)NCCN(C)C)cs3)nc2-c2csc(n2)[C@@H]2COC(=O)c3c4c5c(cccc5n3O)COC(=O)[C@@H](O[C@H]3C[C@](C)(O)[C@H](N(C)C)[C@H](C)O3)[C@@H](OC4)[C@H](NC(=O)c3csc1n3)c1nc(cs1)C(=O)N2
MIC (Staphylococcus aureus [1]): 0.015 mg/L (≈ 0.0104 µM)
MIC (Streptococcus pneumoniae): 0.00046 mg/L (≈ 0.00032 µM)
MIC (Enterococcus faecalis [2]): 0.06 mg/L (≈ 0.0417 µM)
ED99 (Staphylococcus aureus [3]): 0.17 mg/kg
IC50 [4]: 0.19 µM

CC(=O)NC[C@H]1CN(c2ccc(N3CCOCC3)c(F)c2)C(=O)O1 [LINEZOLID]
ED99 (Staphylococcus aureus [5]): 12 mg/kg

CO/C(C)=C1/NC(=O)[C@H]([C@@H](C)O)NC(=O)c2csc(n2)-c2cc(O)c(-c3nc(C(=O)NCCNC(=O)CN(C)C)cs3)nc2-c2csc(n2)[C@@H]2COC(=O)c3c4c5c(cccc5n3O)COC(=O)[C@@H](O[C@H]3C[C@](C)(O)[C@H](N(C)C)[C@H](C)O3)[C@@H](OC4)[C@H](NC(=O)c3csc1n3)c1nc(cs1)C(=O)N2
MIC (Staphylococcus aureus [1]): 0.019 mg/L (≈ 0.0127 µM)
MIC (Streptococcus pneumoniae): 0.00059 mg/L (≈ 0.000394 µM)
MIC (Enterococcus faecalis [2]): 0.09 mg/L (≈ 0.0601 µM)
ED99 (Staphylococcus aureus [3]): 0.2 mg/kg
IC50 [4]: 0.078 µM

C=C(NC(=O)c1csc(-c2nc3c(cc2O)-c2nc(cs2)C(=O)N[C@@H]([C@@H](C)O)C(=O)N/C(=C(\C)OC)c2nc(cs2)C(=O)N[C@@H]2c4nc(cs4)C(=O)N[C@@H](COC(=O)c4c5c6c(cccc6n4O)COC(=O)[C@@H](O[C@H]4C[C@](C)(O)[C@H](N(C)C)[C@H](C)O4)[C@H]2OC5)c2nc-3cs2)n1)C(N)=O [MJ347-81F4 A]
MIC (Staphylococcus aureus [1]): 0.007 mg/L (≈ 0.00487 µM)
MIC (Enterococcus faecalis [6]): 0.015 mg/L (≈ 0.0104 µM)
MIC (Streptococcus pneumoniae): 0.002 mg/L (≈ 0.00139 µM)
MIC (Enterococcus faecalis [2]): 0.03 mg/L (≈ 0.0209 µM)
